Several values for one entry are separate records, joined by “and”; a condition that tells them apart may be missing. Equal values may be shown once.
Key:
Assay type in all cases: toxicity, cell-based
HEK-293T = experiment: Incucyte cell viability with HEK293T; conditions: human, 10 µM, compound concentration 10 uM; also: filed as whole numbers so only -1 and 0 and 1 occur
Fibroblast = experiment: Multiplex assay against human fibroblast
In short: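 Values for tubulin, mitochondrial-mass and membrane-permeability phenotypes are per cents of cells with healthy nuclei. These cells were identified by CellPathfinder machine-learning gating of live cells that had been stained at seeding with Hoechst33342, BioTracker Green Microtubule Cytoskeleton Dye, MitoTracker Red and Annexin V Alexa Fluor 680 and imaged on a CQ1 microscope at 37°C and 5% CO2 after compound addition. The gating first set Hoechst high-intensity objects apart from normal cells, then split normal cells into healthy, pyknosed or fragmented nuclei, and pyknosed cells into mitotic or apoptotic.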

U2OS = experiment: Incucyte cell viability with U2OS; conditions: human, 10 µM, compound concentration 10 uM; also: filed as whole numbers so only -1 and 0 and 1 occur
[1] = 6 h, replicate number 1, timepoint 6 hours
[2] = 18 h, replicate number 1, timepoint 18 hours
[3] = 24 h, replicate number 1, timepoint 24 hours
[4] = 12 h, 1 µM, compound concentration 1 uM, replicate 1
[5] = 12 h, 1 µM, compound concentration 1 uM, replicate 2
[6] = 12 h, 10 µM, compound concentration 10 uM, replicate 1
[7] = 12 h, 10 µM, compound concentration 10 uM, replicate 2
[8] = 24 h, 1 µM, compound concentration 1 uM, replicate 1
[9] = 24 h, 1 µM, compound concentration 1 uM, replicate 2
[10] = 24 h, 10 µM, compound concentration 10 uM, replicate 1
[11] = 24 h, 10 µM, compound concentration 10 uM, replicate 2
[12] = 48 h, 10 µM, compound concentration 10 uM, replicate 1
[13] = 48 h, 10 µM, compound concentration 10 uM, replicate 2

Cc1c(Nc2ccc(S(=O)(=O)N3CCN(C)CC3)cc2F)nc2ccc(-c3cnn(C4CC4)c3)cn2c1=O
Growth Rate (HEK-293T; 0 h, replicate number 1, timepoint 0 hours): 1 | Growth Rate (HEK-293T; [1]): 0 | Growth Rate (HEK-293T; 12 h, replicate number 2, timepoint 12 hours): 1 | Growth Rate (HEK-293T; [2]): 1 | Growth Rate (HEK-293T; [3]): 1 | Population Apoptotic (%) (Fibroblast; [4]): 66% | Population Fragmented Nuclei (%) (Fibroblast; [4]): 29% | Population Healthy Nuclei (%) (Fibroblast; [4]): 57% | Population Hoechst High Intensity Objects (%) (Fibroblast; [4]): 11% | Population Membrane Permeable-Phenotype (%) (Fibroblast; [4]): 9% | Population Mitochondria Different-Phenotype (%) (Fibroblast; [4]): 4% | Population Mitotic Cells (%) (Fibroblast; [4]): 33% | Population Normal (%) (Fibroblast; [4]): 88% | Population Pyknosed Nuclei (%) (Fibroblast; [4]): 12% | Population Tubulin-Different-Phenotype (%) (Fibroblast; [4]): 4% | Total Cell Count (Fibroblast; [4]): 222 | Population Apoptotic (%) (Fibroblast; [5]): 50% | Population Fragmented Nuclei (%) (Fibroblast; [5]): 49% | Population Healthy Nuclei (%) (Fibroblast; [5]): 40% | Population Hoechst High Intensity Objects (%) (Fibroblast; [5]): 24% | Population Membrane Permeable-Phenotype (%) (Fibroblast; [5]): 0% | Population Mitochondria Different-Phenotype (%) (Fibroblast; [5]): 0% | Population Mitotic Cells (%) (Fibroblast; [5]): 50% | Population Normal (%) (Fibroblast; [5]): 75% | Population Pyknosed Nuclei (%) (Fibroblast; [5]): 10% | Population Tubulin-Different-Phenotype (%) (Fibroblast; [5]): 0% | Total Cell Count (Fibroblast; [5]): 73 | Population Apoptotic (%) (Fibroblast; [6]): 67% and 50% | Population Fragmented Nuclei (%) (Fibroblast; [6]): 32% and 29% | Population Healthy Nuclei (%) (Fibroblast; [6]): 39% and 54% | Population Hoechst High Intensity Objects (%) (Fibroblast; [6]): 45% and 41% | Population Membrane Permeable-Phenotype (%) (Fibroblast; [6]): 19% and 13% | Population Mitochondria Different-Phenotype (%) (Fibroblast; [6]): 3% and 4% | Population Mitotic Cells (%) (Fibroblast; [6]): 32% and 50% | Population Normal (%) (Fibroblast; [6]): 54% and 58% | Population Pyknosed Nuclei (%) (Fibroblast; [6]): 27% and 16% | Population Tubulin-Different-Phenotype (%) (Fibroblast; [6]): 30% and 20% | Total Cell Count (Fibroblast; [6]): 373 and 542 | Population Apoptotic (%) (Fibroblast; [7]): 78% and 64% | Population Fragmented Nuclei (%) (Fibroblast; [7]): 34% and 56% | Population Healthy Nuclei (%) (Fibroblast; [7]): 42% | Population Hoechst High Intensity Objects (%) (Fibroblast; [7]): 79% and 58% | Population Membrane Permeable-Phenotype (%) (Fibroblast; [7]): 11% and 8% | Population Mitotic Cells (%) (Fibroblast; [7]): 21% and 35% | Population Normal (%) (Fibroblast; [7]): 20% and 41% | Population Tubulin-Different-Phenotype (%) (Fibroblast; [7]): 6% and 8% | Population Apoptotic (%) (Fibroblast; [8]): 85% | Population Fragmented Nuclei (%) (Fibroblast; [8]): 26% | Population Healthy Nuclei (%) (Fibroblast; [8]): 60% | Population Hoechst High Intensity Objects (%) (Fibroblast; [8]): 12% | Population Membrane Permeable-Phenotype (%) (Fibroblast; [8]): 5% | Population Mitochondria Different-Phenotype (%) (Fibroblast; [8]): 2% | Population Mitotic Cells (%) (Fibroblast; [8]): 14% | Population Normal (%) (Fibroblast; [8]): 87% | Population Pyknosed Nuclei (%) (Fibroblast; [8]): 13% | Population Tubulin-Different-Phenotype (%) (Fibroblast; [8]): 4% | Total Cell Count (Fibroblast; [8]): 230 | Population Apoptotic (%) (Fibroblast; [9]): 80% | Population Fragmented Nuclei (%) (Fibroblast; [9]): 58% | Population Healthy Nuclei (%) (Fibroblast; [9]): 34% | Population Hoechst High Intensity Objects (%) (Fibroblast; [9]): 20% | Population Membrane Permeable-Phenotype (%) (Fibroblast; [9]): 8% | Population Mitochondria Different-Phenotype (%) (Fibroblast; [9]): 12% | Population Mitotic Cells (%) (Fibroblast; [9]): 20% | Population Normal (%) (Fibroblast; [9]): 79% | Population Pyknosed Nuclei (%) (Fibroblast; [9]): 6% | Population Tubulin-Different-Phenotype (%) (Fibroblast; [9]): 8% | Total Cell Count (Fibroblast; [9]): 91 | Population Apoptotic (%) (Fibroblast; [10]): 46% and 54% | Population Fragmented Nuclei (%) (Fibroblast; [10]): 40% and 29% | Population Healthy Nuclei (%) (Fibroblast; [10]): 46% and 57% | Population Hoechst High Intensity Objects (%) (Fibroblast; [10]): 42% and 34% | Population Membrane Permeable-Phenotype (%) (Fibroblast; [10]): 21% | Population Mitotic Cells (%) (Fibroblast; [10]): 53% and 45% | Population Normal (%) (Fibroblast; [10]): 57% and 65% | Population Pyknosed Nuclei (%) (Fibroblast; [10]): 13% | Population Tubulin-Different-Phenotype (%) (Fibroblast; [10]): 37% and 21% | Total Cell Count (Fibroblast; [10]): 395 and 524 | Population Apoptotic (%) (Fibroblast; [11]): 60% and 68% | Population Fragmented Nuclei (%) (Fibroblast; [11]): 58% and 33% | Population Healthy Nuclei (%) (Fibroblast; [11]): 37% and 44% | Population Hoechst High Intensity Objects (%) (Fibroblast; [11]): 58% and 77% | Population Membrane Permeable-Phenotype (%) (Fibroblast; [11]): 13% and 9% | Population Mitochondria Different-Phenotype (%) (Fibroblast; [11]): 23% and 0% | Population Mitotic Cells (%) (Fibroblast; [11]): 40% and 31% | Population Normal (%) (Fibroblast; [11]): 41% and 22% | Population Apoptotic (%) (Fibroblast; [12]): 57% | Population Fragmented Nuclei (%) (Fibroblast; [12]): 39% | Population Healthy Nuclei (%) (Fibroblast; [12]): 47% | Population Hoechst High Intensity Objects (%) (Fibroblast; [12]): 43% | Population Membrane Permeable-Phenotype (%) (Fibroblast; [12]): 14% | Population Mitochondria Different-Phenotype (%) (Fibroblast; [12]): 1% | Population Mitotic Cells (%) (Fibroblast; [12]): 42% | Population Normal (%) (Fibroblast; [12]): 56% | Population Pyknosed Nuclei (%) (Fibroblast; [12]): 13% | Population Tubulin-Different-Phenotype (%) (Fibroblast; [12]): 31% | Total Cell Count (Fibroblast; [12]): 344 | Population Apoptotic (%) (Fibroblast; [13]): 60% | Population Healthy Nuclei (%) (Fibroblast; [13]): 57% | Population Hoechst High Intensity Objects (%) (Fibroblast; [13]): 19% | Population Membrane Permeable-Phenotype (%) (Fibroblast; [13]): 16% | Population Mitotic Cells (%) (Fibroblast; [13]): 40% | Population Normal (%) (Fibroblast; [13]): 80% | Population Pyknosed Nuclei (%) (Fibroblast; [13]): 3% | Population Tubulin-Different-Phenotype (%) (Fibroblast; [13]): 24% | Total Cell Count (Fibroblast; [13]): 159 | Growth Rate (U2OS; 0 h, replicate number 2, timepoint 0 hours): 0 | Growth Rate (U2OS; [1]): 1 | Growth Rate (U2OS; 12 h, replicate number 1, timepoint 12 hours): 0 | Growth Rate (U2OS; [2]): 0 | Growth Rate (U2OS; 18 h, replicate number 2, timepoint 18 hours): 1 | Growth Rate (U2OS; [3]): 0 | Growth Rate (U2OS; 24 h, replicate number 2, timepoint 24 hours): 1
